Reference: ChEMBL document CHEMBL1132370, “8,11-dihydroxy-6-[(aminoalkyl)amino]-7H-benzo[e]perimidin-7-ones with activity in multidrug-resistant cell lines: synthesis and antitumor evaluation” (J Med Chem, 1999)

Legend:
[1] = test system: HT-29; assay: Percent inhibition at G2/M phase of cell cycle at a dose of 20 ng/mL after 72 hours of induction in HT-29/Mx cell line; format: functional; details: Homo sapiens, HT-29, 72 h
How it was run: (§1)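 HT29 or HT29/Mx cells were treated for 72 h, then fixed in 70% ice-cold ethanol. Cells were stained with PBS containing 30 μg/mL propidium iodide and 66 units/mL RNase A, and DNA content was measured by flow cytometry on at least 10^4 cells to give G1, S and G2/M fractions.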

[2] = test system: HT-29; assay: Percent inhibition at G1 phase of cell cycle at a dose of 20 ng/mL after 72 hours of induction in HT-29/Mx cell line; format: functional; details: Homo sapiens, HT-29, 72 h; how it was run: as §1
[3] = test system: HT-29; assay: Effect of compound as percent survival at dose of 100n g/mL on HT-29 cell line after 72 hours; format: functional, Homo sapiens
How it was run: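 HT29 or mitoxantrone-resistant HT29/Mx monolayers grown in McCoy's 5A with 10% FBS and 1% 1 M Hepes at 37 °C, 5% CO2. Cells exposed to drug for 72 h. Survival measured by cell counting and given as percent of untreated control.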

[4] = test system: Mus musculus; assay: Toxic deaths at dose of 10 mg/kg (i.v.) to nude mice bearing sc Human ovarian carcinoma tumor Xenografts tested in 4 animals; format: functional; details: route intravenous
How it was run: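 Tumor fragments of A2780, A2780/Dx or HT29/Mx grafted sc in both flanks of Swiss athymic nude mice, 4–5 mice per group. Drug given iv once weekly on 3 days: days 4, 11, 18 (A2780, HT29/Mx) or days 7, 14, 21 (A2780/Dx). Dosing started at mean tumor volume 80–100 mm3. Toxic deaths recorded as deaths/total mice.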

[5] = test system: HT-29; assay: Percent inhibition at S phase of cell cycle at a dose of 100n g/mL after 72 hours of induction in HT-29/Mx cell line; format: functional, Homo sapiens
How it was run: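 HT29 and mitoxantrone-resistant HT29/Mx colon adenocarcinoma monolayers in McCoy's 5A with 10% FBS and 1% 1 M Hepes, 37 °C, 5% CO2. Drug exposure 72 h. Cells then fixed in 70% ice-cold ethanol, washed twice and resuspended in PBS with 30 μg/mL propidium iodide and 66 units/mL RNase A. At least 10^4 cells per sample read for DNA content by flow cytometry. G1/S/G2M fractions reported as percentages.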

[6] = test system: Mus musculus; assay: In vivo antileukemic activity towards P388 Murine Leukemia at a dose of 30.0 mg/kg; format: functional
[7] = test system: Mus musculus; assay: Tumor volume inhibition administered iv at a dose of 6.7 mg/kg to nude mice bearing sc Human A2780 Xenografts; format: functional
How it was run: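 Swiss nude athymic mice carrying tumor fragments grafted sc in both flanks, 4–5 mice (8–10 tumors) per group. Tumor lines kept by sc passage. Dosing iv once weekly for 3 doses, starting at mean tumor volume ca. 80–100 mm3 (A2780, HT29/Mx: days 4, 11, 18; A2780/Dx: days 7, 14, 21). Diameters measured twice weekly; TV = d²×D/2. %TVI treated vs control assessed 3–10 days after last dose.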

[8] = test system: Mus musculus; assay: Long-term survivors when compound was tested for in vivo antileukemic activity towards P388 Murine Leukemia at dose of 10.0 mg/kg tested in 18 animals; format: functional
[9] = test system: Mus musculus; assay: In vivo antileukemic activity towards P388 Murine Leukemia at a dose of 10.0 mg/kg, expressed as body weight change; format: functional
[10] = test system: HT-29; assay: Percent inhibition at G1 phase of cell cycle at a dose of 10 ng/mL after 72 hours of induction in HT-29/Mx cell line; format: functional; details: Homo sapiens, HT-29, 72 h; how it was run: as §1
[11] = test system: Mus musculus; assay: In vivo antileukemic activity towards P388 Murine Leukemia at a dose of 2.5 mg/kg, expressed as body weight change; format: functional

Question: CN(C)CCNc1ccc2ncnc3c2c1C(=O)c1c(O)ccc(O)c1-3 was tested. Which inhibition at 0.02 µg/mL [1] did it give?
Answer: Its inhibition at 0.02 µg/mL is 31%.

Question: What about the inhibition at 0.02 µg/mL [2] of the same molecule?
Answer: Its inhibition at 0.02 µg/mL is 58%.

Question: And the Survival [3]?
Answer: The Survival was 20%.

Question: And the Toxic deaths [4]?
Answer: The Toxic deaths was 0.

Question: What about the Inhibition [5] of the same molecule?
Answer: The Inhibition was 17%.

Question: What about the “T/C (ratio of treated to control)” value [6] of the same molecule?
Answer: The value was 171%.

Question: What about the TVI [7] of the same molecule?
Answer: Its TVI is 32%.

Question: And the LTS [8]?
Answer: The LTS was 0.

Question: What about the Body weight change [9] of the same molecule?
Answer: The Body weight change was 0.98 BWC.

Question: And the inhibition at 0.01 µg/mL [10]?
Answer: Its inhibition at 0.01 µg/mL is 63%.

Question: What about the Body weight change [11] of the same molecule?
Answer: Its Body weight change is 0.98 BWC.
